# Experimental data from PubChem BioAssay.
# Activity calls are given as the source filed them.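 How the source made its calls, unless noted: active means inhibition of the reporter signal at or above 50%; inactive means inhibition below 50%.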
# Legend:
# [1] = inhibitors of TNFa-induced NFkB p65 translocation, primary screen, imaging, HUVEC, MLSMR starter and 10KST1 sets (AID 438;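 active means inhibition above 20% together with a positive visual image hit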;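 further: compound added about 3h40 before a 20 min TNFalpha stimulation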;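 on inhibition: signal is the nuclear over cytoplasmic p65 intensity ratio per well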); details: HUVEC TNFa-induced p65 nuclear translocation; cell count: measured here: nuclei count (cytotoxicity indicator), at 2.08 µM; inhibition: at 2 µM, stronger effect = higher value, 0% TNFa-plus-vehicle, 100% no-TNFa wells
# [2] = reduction of polyQ htt aggregates in cells – imaging, exon1htt(103Q)mCFP cells, high-content imaging, primary screen (AID 483;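 active means visual image review flags a hit and inhibition of aggregation exceeds 20%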;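 further: compound exposure lasted 3 days before fixation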;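 on nuclei count: percent of the per-plate median nuclei count of sample wells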); details: exon1htt(103Q)mCFP cell line, aggregate imaging, at 2 µM; inhibition of aggregation: stronger effect = higher value; nuclei count: measured here: cell count, toxicity
# [3] = endothelial E-selectin expression blockers – imaging, HUVEC, immunofluorescence, MLSMR starter and 10KST1 sets, primary screen (AID 487;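 active means visually confirmed hit in the image check and inhibition above 20%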;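 on inhibition: signal is fraction of cell area covered by stained E-selectin grains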;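 on nuclei count: 100% = median nuclei count of all wells on the same plate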); details: HUVEC TNFalpha-induced E-selectin immunofluorescence imaging, at 2 µM; inhibition: stronger effect = higher value; nuclei count: measured here: cell number, toxicity
# [4] = molecular target: Voltage-gated potassium channel subunit beta-2 (Rattus norvegicus) (UniProt P62483); assay: inhibitors of rat Kvbeta2 reductase activity – biochemical, NADPH fluorescence, primary screen (AID 622;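 active means fluorescence slope higher than the sample average by over 3 SD, cut at about -0.22 in these data, passing the limit was not always enough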;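 further: slope of raw intensity against log time taken from 70 to 1610 s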); details: recombinant KvBeta, 4-cyanobenzaldehyde reduction, at 10 µM, stronger effect = higher value
# [5] = molecular target: Voltage-gated potassium channel subunit beta-2 (Rattus norvegicus) (UniProt P62483); assay: enhancers of rat Kvbeta2 NADPH turnover – biochemical, NADPH fluorescence, primary screen (AID 623;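 active means NADPH fluorescence slope more negative than the mean of all samples by about 3 SD, 99.7% confidence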;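 further: fluorescence intensity change per second fitted from 20 to 320 s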); details: Recombinant KvBeta, NADPH fluorescence decrease slope, 10 min; at 10 µM; stronger effect = lower value
# [6] = molecular target: Muscarinic acetylcholine receptor M4 (Homo sapiens) (UniProt P08173); assay: M4-linked GIRK flux change, two-sided – cell-based, HEK293 M4/GIRK, thallium flux, BTC-AM, M4 allosteric agonist project, primary screen (AID 625;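 active means fluorescence slope after compound addition differing from the mean of all tested samples at 99.7% confidence, mostly higher but some lower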;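 further: thallium influx through GIRK channels coupled to M4 in HEK293 cells with BTC-AM dye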); details: at 10 µM, actives lie on both sides
# Procedure, shortened: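 Material: HEK293 cells with M4 receptor and GIRK channels; Times: cells overnight at 37 °C, BTC-AM loading 1 h, reads 2 min total; Technique: kinetic BTC-AM fluorescence sampled at 1 Hz, 10 s pre-addition baseline; Read-out basis: slope over 15–24 s of trace normalized to starting intensity; Controls: carbachol positive, DMSO negative.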
# [7] = blockers of RIG-like receptor reporter activation – cell-based, Sendai virus stimulus, luciferase, 10K MLSCN set, TLR/RLR signaling modifier project, primary screen (AID 602276;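 active means inhibition at or above 50% at 10 µM; inactive means inhibition below 50%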;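 further: firefly luciferase from ISG56 promoter only with Renilla not read in this screen; 0% = Sendai virus plus DMSO and 100% = medium plus DMSO without virus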); details: HEK293 RL24 IRF3 luciferase reporter, at 10 µM, stronger effect = higher value
# [8] = TLR3 IRF3 reporter activation blockers – cell-based, poly I:C stimulus, luciferase, 10K MLSCN set, primary screen (AID 602277); details: HEK293-TLR3 RL24 IRF3 luciferase reporter, at 10 µM, stronger effect = higher value
# Chain of Voltage-gated potassium channel subunit beta-2 (Rattus norvegicus) (P62483 whole entry, looked up): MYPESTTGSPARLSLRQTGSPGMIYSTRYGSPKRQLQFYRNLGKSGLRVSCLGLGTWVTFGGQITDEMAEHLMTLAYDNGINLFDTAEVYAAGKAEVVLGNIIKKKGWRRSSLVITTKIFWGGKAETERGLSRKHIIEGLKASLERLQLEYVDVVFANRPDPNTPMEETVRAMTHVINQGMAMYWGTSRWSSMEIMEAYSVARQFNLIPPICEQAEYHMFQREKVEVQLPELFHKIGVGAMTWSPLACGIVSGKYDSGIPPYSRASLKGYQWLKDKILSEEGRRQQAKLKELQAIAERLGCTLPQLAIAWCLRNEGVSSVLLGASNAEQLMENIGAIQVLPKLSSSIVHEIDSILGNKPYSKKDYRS
# Chain of Muscarinic acetylcholine receptor M4 (Homo sapiens) (P08173 whole entry, looked up): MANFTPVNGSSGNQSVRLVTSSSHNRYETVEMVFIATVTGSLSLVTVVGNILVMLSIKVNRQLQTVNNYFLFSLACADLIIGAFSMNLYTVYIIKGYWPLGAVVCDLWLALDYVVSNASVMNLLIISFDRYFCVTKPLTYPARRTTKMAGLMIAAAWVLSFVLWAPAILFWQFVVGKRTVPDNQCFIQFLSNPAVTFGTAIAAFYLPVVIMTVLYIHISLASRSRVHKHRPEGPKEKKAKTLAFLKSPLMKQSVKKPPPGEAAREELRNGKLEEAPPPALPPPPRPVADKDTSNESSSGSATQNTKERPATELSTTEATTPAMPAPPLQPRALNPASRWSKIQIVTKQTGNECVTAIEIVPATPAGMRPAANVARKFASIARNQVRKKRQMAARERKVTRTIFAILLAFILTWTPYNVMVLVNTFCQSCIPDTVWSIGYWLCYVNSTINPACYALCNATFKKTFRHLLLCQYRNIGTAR
SMILES,cell count [1],inhibition [1],inhibition of aggregation [2],nuclei count [2],inhibition [3],nuclei count [3],fluorescence slope [4],NADPH fluorescence slope [5],fluorescence slope [6],inhibition [7],inhibition [8]
COc1ccc(-c2nnc(SCC#N)o2)cc1,333,-8.7% (inactive),29.7% (active),86%,24.6% (inactive),102%,-0.511 (inactive),-2.6e-05 (inactive),0.00472 (inactive),-8.24% (inactive),-31.5% (inactive)
CC(=O)Nc1ccc2nc(-c3cccnc3)[nH]c2c1,435,-3.2% (inactive),-1.8% (inactive),106%,-9.3% (inactive),116%,-0.571 (inactive),1.8e-05 (inactive),0.00606 (inactive),-7.23% (inactive),-16.4% (inactive)
CCSC1(SCC)N=C(N)C2(C#N)C(c3ccccc3)NC(C)=C(C)C12C#N (stereo not drawn),422,2% (inactive),13.7% (inactive),108%,-15.4% (inactive),120%,-0.401 (inactive),-1.2e-05 (inactive),0.00608 (inactive),7.48% (inactive),17.3% (inactive)
Cc1nnc2sc(-c3cccc(NC(=O)c4cccnc4)c3)nn12,295,-6% (inactive),5% (inactive),89.2%,-54% (inactive),108%,-0.346 (inactive),1.1e-05 (inactive),0.006 (inactive),-21% (inactive),-15.6% (inactive)
CCOC(=O)C1CCCN(C(=O)c2cc3c(C)nc4ccccc4c3o2)C1 (stereo not drawn),525,-14.7% (inactive),8.7% (inactive),100%,-91.4% (inactive),119%,-0.522 (inactive),0.000185 (inactive),0.00625 (inactive),14.5% (inactive),5.32% (inactive)
CCC(C)NC(=O)c1cc(-c2ccc(OC)cc2)on1 (stereo not drawn),689,-15.5% (inactive),1.3% (inactive),101%,13.2% (inactive),108%,-0.286 (inactive),-1.4e-05 (inactive),0.00668 (inactive),-45.5% (inactive),-170% (inactive)
COc1cc(CNc2ccc(N3CCOCC3)c(C(=O)O)c2)ccc1OCC(N)=O,362,-2.2% (inactive),-15.5% (inactive),99.3%,26.6% (inactive),98.6%,-0.343 (inactive),0.000117 (inactive),0.00665 (inactive),5.32% (inactive),9.86% (inactive)
CCn1cc(C(=O)OCC(=O)OC2CC(C)CCC2C(C)C)c(=O)c2ccc(C)nc21 (stereo not drawn),519,-21.2% (inactive),2.5% (inactive),92.5%,26.8% (inactive),104%,-0.416 (inactive),-0.000351 (inactive),0.00567 (inactive),18.5% (inactive),5.31% (inactive)
CN1C(=O)CC(C(=O)Nc2ccc(F)cc2)SC1=Nc1ccc2c(c1)OCO2 (stereo not drawn),715,-5.4% (inactive),11.5% (inactive),117%,-15.7% (inactive),118%,-0.269 (inactive),-3.8e-05 (inactive),0.0044 (inactive),16.1% (inactive),4.96% (inactive)
COc1ccc(C)cc1NC(=O)CNC(=O)Cn1ccc2ccccc2c1=O,730,-14.1% (inactive),-10.4% (inactive),108%,21.2% (inactive),96.3%,-0.461 (inactive),-2.5e-05 (inactive),0.0048 (inactive),25.5% (inactive),20.3% (inactive)
CCCC(=O)Nc1ccccc1NC(=O)CCC,353,-5.6% (inactive),-10.5% (inactive),103%,-23.8% (inactive),109%,-0.434 (inactive),-6e-05 (inactive),0.00516 (inactive),14.4% (inactive),15.4% (inactive)
CCOC(=O)C1C(=O)NC(SCC(=O)Nc2nccs2)=C(C#N)C1c1ccccc1OCC (stereo not drawn),605,-27.7% (inactive),-20.6% (inactive),120%,20.7% (inactive),104%,-0.454 (inactive),-3.1e-05 (inactive),0.00515 (inactive),19.6% (inactive),20.1% (inactive)
COc1ccc(-n2c(COc3ccccc3)nnc2SCc2ccc(C#N)cc2)cc1,687,-7.7% (inactive),-21% (inactive),56.4%,-58.1% (inactive),95.8%,-0.543 (inactive),-5.8e-05 (inactive),0.00479 (inactive),3.44% (inactive),19.5% (inactive)
O=C(Nc1ccccc1)N1C(=O)C2(OCCO2)c2ccccc21,397,6.5% (inactive),-15.7% (inactive),91.7%,-75.2% (inactive),105%,-0.542 (inactive),-0.000137 (inactive),0.00486 (inactive),14.1% (inactive),7.78% (inactive)
CCCN(S(=O)(=O)c1ccc(OCC)cc1)S(=O)(=O)c1cccs1,457,7.4% (inactive),-7.2% (inactive),109%,-52.8% (inactive),101%,-0.481 (inactive),0.0001 (inactive),0.00646 (inactive),-4.95% (inactive),2.38% (inactive)
Cc1ccc(C)n1NC(=O)c1ccco1,692,-4.7% (inactive),0% (inactive),94.1%,-19.2% (inactive),109%,-0.567 (inactive),-1.3e-05 (inactive),0.00521 (inactive),9.01% (inactive),14.3% (inactive)
CN=C(C)C1=C(O)C(C(=O)OC)C(C)(C)CC1=O (stereo not drawn),506,5% (inactive),-7.4% (inactive),108%,-187% (inactive),122%,-0.54 (inactive),-0.00011 (inactive),0.00531 (inactive),16.6% (inactive),16.6% (inactive)
Cc1nn(Cc2ccccc2Cl)c(C)c1NC(=O)C1C2CCC(O2)C1C(=O)O (stereo not drawn),625,7.7% (inactive),0.3% (inactive),101%,16.3% (inactive),96.3%,-0.494 (inactive),-3.1e-05 (inactive),0.00475 (inactive),-10.5% (inactive),-23.8% (inactive)
CCN(CC)C(=O)c1sc(NC(=O)c2ccco2)c(C#N)c1C,752,-1.3% (inactive),-26% (inactive),118%,1.3% (inactive),117%,-0.586 (inactive),1.3e-05 (inactive),0.00573 (inactive),11.4% (inactive),13.3% (inactive)
O=c1ccn(Cc2ccccc2Cl)cc1,440,3% (inactive),1.3% (inactive),102%,0.1% (inactive),131%,-0.426 (inactive),-4e-05 (inactive),0.00507 (inactive),15.6% (inactive),14.2% (inactive)
Cc1onc(-c2ccccc2)c1C(N)=O,506,-11.2% (inactive),-1.6% (inactive),98.5%,-158% (inactive),159%,-0.563 (inactive),-6.3e-05 (inactive),0.00641 (inactive),16% (inactive),16.2% (inactive)
c1ccc(-c2noc(-c3cccnc3)n2)nc1,359,-2.1% (inactive),0.3% (inactive),102%,-85.3% (inactive),96.9%,-0.575 (inactive),-4.4e-05 (inactive),0.00712 (inactive),0.927% (inactive),-38.1% (inactive)
CCC(=O)Nc1ccc(NC(=O)CSc2nnnn2C(C)C)cc1,667,-8.1% (inactive),-6% (inactive),74.9%,-74.4% (inactive),129%,-0.461 (inactive),-4.3e-05 (inactive),0.00465 (inactive),14.9% (inactive),16.2% (inactive)
C=CCn1c(C)cc(C(=O)CSc2nc3ccccc3c(=O)[nH]2)c1C,278,-0.8% (inactive),11.4% (inactive),92%,-59.5% (inactive),104%,-0.52 (inactive),-3.3e-05 (inactive),0.0056 (inactive),-41.3% (inactive),-75.7% (inactive)
CCOC(=O)c1nnn(-c2nonc2N)c1CN1CCc2ccccc2C1,200,-3.9% (inactive),-11.1% (inactive),80.6%,-18.4% (inactive),108%,-0.45 (inactive),4.7e-05 (inactive),0.00671 (inactive),6.68% (inactive),24.5% (inactive)
CCOCCCNC(=O)C1CCC(=O)N1CCc1ccccc1 (stereo not drawn),237,2.7% (inactive),1.1% (inactive),92.5%,-20% (inactive),95.1%,-0.568 (inactive),-6.9e-06 (inactive),0.00522 (inactive),5.67% (inactive),12.9% (inactive)
O=C(Nc1ccc(Cc2ccncc2)cc1)C1CC1,447,2.9% (inactive),-6.1% (inactive),100%,-33.5% (inactive),118%,-0.605 (inactive),2.8e-05 (inactive),0.00686 (inactive),7.94% (inactive),15.6% (inactive)
CCOC(=O)c1c(NC(=O)CSc2nnc(-c3cccnc3)o2)sc(C)c1C,431,-13.1% (inactive),24.3% (inactive),73.6%,-15% (inactive),98.1%,-0.484 (inactive),4.4e-06 (inactive),0.00591 (inactive),3.63% (inactive),16.6% (inactive)
